From ChEMBL document CHEMBL1149272, “Catecholic flavonoids acting as telomerase inhibitors” (J Med Chem, 2004)
Activity calls are given as the source filed them. No cut-off for these calls is given here.

biological target: DNA-directed RNA polymerase (Enterobacteria phage T3) (UniProt P07659); assay: Inhibition of T3 RNA polymerase up to 2 uM; details: not given
Sequence (P07659 whole entry): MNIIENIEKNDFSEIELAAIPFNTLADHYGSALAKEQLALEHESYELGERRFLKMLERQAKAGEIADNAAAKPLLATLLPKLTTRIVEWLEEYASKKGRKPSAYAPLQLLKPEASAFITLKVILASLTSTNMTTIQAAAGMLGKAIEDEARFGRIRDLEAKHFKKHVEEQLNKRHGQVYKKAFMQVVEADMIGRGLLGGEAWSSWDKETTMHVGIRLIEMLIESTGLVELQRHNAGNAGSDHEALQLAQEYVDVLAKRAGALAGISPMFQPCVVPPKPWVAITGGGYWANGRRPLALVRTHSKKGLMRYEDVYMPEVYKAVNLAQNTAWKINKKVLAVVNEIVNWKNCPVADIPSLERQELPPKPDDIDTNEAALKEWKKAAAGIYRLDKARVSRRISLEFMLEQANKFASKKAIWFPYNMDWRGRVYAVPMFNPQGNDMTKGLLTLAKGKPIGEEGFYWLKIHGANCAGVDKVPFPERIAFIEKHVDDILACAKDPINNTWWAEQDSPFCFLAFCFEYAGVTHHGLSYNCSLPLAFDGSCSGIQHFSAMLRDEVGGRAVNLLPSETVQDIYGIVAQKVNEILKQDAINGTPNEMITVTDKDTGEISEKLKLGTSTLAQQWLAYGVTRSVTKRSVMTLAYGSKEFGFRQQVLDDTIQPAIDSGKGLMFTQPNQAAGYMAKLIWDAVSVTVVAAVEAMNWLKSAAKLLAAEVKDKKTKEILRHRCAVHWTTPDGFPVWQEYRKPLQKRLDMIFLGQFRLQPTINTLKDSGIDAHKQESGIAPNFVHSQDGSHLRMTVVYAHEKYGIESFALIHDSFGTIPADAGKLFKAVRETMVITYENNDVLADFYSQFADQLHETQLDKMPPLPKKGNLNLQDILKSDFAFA

Row | Activity | SMILES
1 | inactive | O=c1cc(-c2ccc(O)c(O)c2)oc2c(O)c(O)ccc12

biological target: T1, Telomerase reverse transcriptase (Homo sapiens, UniProt O14746); details: 1 uM
T1 sequence (O14746 whole entry): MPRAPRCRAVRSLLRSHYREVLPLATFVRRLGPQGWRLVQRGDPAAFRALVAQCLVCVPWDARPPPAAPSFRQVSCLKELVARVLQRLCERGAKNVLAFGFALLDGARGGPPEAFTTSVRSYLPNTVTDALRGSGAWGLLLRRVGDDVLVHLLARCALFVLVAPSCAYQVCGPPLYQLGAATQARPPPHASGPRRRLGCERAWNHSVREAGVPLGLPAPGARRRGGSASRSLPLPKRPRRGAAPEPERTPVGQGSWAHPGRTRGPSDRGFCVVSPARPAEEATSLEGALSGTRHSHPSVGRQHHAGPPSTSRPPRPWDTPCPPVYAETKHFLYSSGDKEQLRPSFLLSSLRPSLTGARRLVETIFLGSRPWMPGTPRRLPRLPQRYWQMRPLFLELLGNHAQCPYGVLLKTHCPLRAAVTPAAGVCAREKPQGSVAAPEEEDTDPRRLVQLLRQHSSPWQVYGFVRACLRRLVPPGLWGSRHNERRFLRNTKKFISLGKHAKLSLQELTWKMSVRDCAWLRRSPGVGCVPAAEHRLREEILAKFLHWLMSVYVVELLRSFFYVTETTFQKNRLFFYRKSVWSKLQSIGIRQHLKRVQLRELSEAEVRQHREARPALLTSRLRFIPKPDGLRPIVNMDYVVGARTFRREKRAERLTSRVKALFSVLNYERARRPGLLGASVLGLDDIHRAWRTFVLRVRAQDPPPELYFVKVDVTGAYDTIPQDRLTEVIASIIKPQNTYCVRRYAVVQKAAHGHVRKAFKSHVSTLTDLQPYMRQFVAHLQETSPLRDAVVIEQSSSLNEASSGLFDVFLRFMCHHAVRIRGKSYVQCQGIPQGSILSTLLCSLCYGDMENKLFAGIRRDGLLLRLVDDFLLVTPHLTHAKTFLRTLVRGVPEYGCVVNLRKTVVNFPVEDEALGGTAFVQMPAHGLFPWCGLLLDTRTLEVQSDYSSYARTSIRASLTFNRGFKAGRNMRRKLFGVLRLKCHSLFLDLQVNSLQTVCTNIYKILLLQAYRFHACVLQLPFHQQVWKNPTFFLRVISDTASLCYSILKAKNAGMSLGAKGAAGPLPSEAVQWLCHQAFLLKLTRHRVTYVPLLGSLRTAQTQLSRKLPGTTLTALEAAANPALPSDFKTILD

Row | inhibition [%] | SMILES
2 | 50 | O=c1cc(-c2ccc(O)c(O)c2)oc2c(O)c(O)ccc12

biological target: T1, Telomerase reverse transcriptase; assay: Inhibition of human telomerase from HEK293 cell extracts by Flash-Plate assay; format: cell-free; details: not given
Method in brief: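 Affinity-enriched telomerase extract from HEK293 cells overexpressing telomerase, adjusted to 5 fmol dNTP incorporation min-1 µL-1, in buffer with 50 mM Tris-acetate pH 8.5, 150 mM K acetate, 1 mM MgCl2, 1 mM EGTA. Buffer also held 10 µM dATP, 20 µM dGTP, 120 µM TTP and 500 nM 5'-biotinylated primer. Compounds in DMSO at 0.01-10 µM; 2 h at 37 °C. Elongated primer hybridized to a 33P-labeled complementary probe, captured on streptavidin Flash-Plate; IC50 from radioactivity.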

Row | IC50 [µM] | SMILES
3 | > 40 | O=c1cc(-c2ccc(O)c(O)c2)oc2ccccc12
4 | > 40 | O=c1[nH]c2ccc(-c3cc(=O)c4ccc(O)c(O)c4o3)cc2[nH]c1=O
5 | 1.7 | O=C(/C=C/c1ccc(O)c(O)c1)c1ccc(O)c(O)c1
6 | > 40 | O=c1cc(-c2ccc(O)c(O)c2)oc2cc(O)ccc12
7 | 36 | O=c1cc(-c2ccccc2)oc2c(O)c(O)ccc12 [7,8-DIHYDROXYFLAVONE]
8 | 6 | O=C(/C=C/c1ccc(O)c(O)c1)c1ccc(O)c(O)c1O
9 | 0.82 | O=c1cc(-c2ccc(O)c(O)c2)oc2c(O)c(O)c(Cl)cc12

Further lines, the compound ahead of its results:

Row | SMILES | IC50 [µM]
10 | COc1ccc2c(=O)cc(-c3ccc(O)c(O)c3)oc2c1OC | > 40
11 | O=c1cc(-c2cccc(O)c2)oc2c(O)c(O)ccc12 | 50
12 | O=c1cc(-c2ccc(O)c(O)c2)oc2c(O)c(O)ccc12 | 0.2
13 | COc1ccc2c(=O)cc(-c3ccc4[nH]c(CCCN(C)C)nc4c3)oc2c1OC | 0.47
14 | COc1ccc(-c2cc(=O)c3ccc(O)c(O)c3o2)cc1OC | 11.7
15 | O=c1cc(-c2ccc(O)c(O)c2)oc2c(O)cccc12 | > 40
16 | O=c1[nH]c2ccc(-c3cc(=O)c4ccc(O)c(O)c4o3)cc2[nH]1 | 1.2
17 | COc1ccc(-c2cc(=O)c3ccc(O)c(O)c3o2)cc1O | 11
18 | O=c1cc(-c2ccc3[nH]cnc3c2)oc2c(O)c(O)ccc12 | 4
19 | COc1ccc2c(=O)cc(-c3ccc4[nH]c(C)nc4c3)oc2c1OC | 22.1
20 | COc1ccc2c(=O)cc(-c3ccc4[nH]c(=O)c(=O)[nH]c4c3)oc2c1OC | > 40
21 | Cc1nc2cc(-c3cc(=O)c4ccc(O)c(O)c4o3)ccc2[nH]1 | > 40

biological target: T1, Telomerase reverse transcriptase; details: A-431, 1 uM

Row | inhibition [%] | SMILES
22 | 50 | O=c1cc(-c2ccc(O)c(O)c2)oc2c(O)c(O)ccc12
